Bioassay records deposited in PubChem by several laboratories.
HNF4A DNA FP: change in binding of human HNF4 alpha to DNA; P41235; activity change, % at 10 µM; 0.3% of 360,000 active; HNF4a-FITC DNA binding, fluorescence polarization, 1 h; in the data active means activity change above about 30%, passing the limit was not always enough
CSN inh: inhibitors of human CSN-mediated cullin deneddylation. inhibition, % at 12.5 µM. AID 651999. Purified CSN, SCF-Nedd8-OG deneddylation, fluorescence polarization. 0.38% of 360,000 active;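 active means pattern-corrected inhibition above about 35%, with an unprinted fluorescence ratio check between 0.5 and 1.5, limit read from the data, passing the limit was not always enough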;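 further: 0% = enzyme with substrate and 100% = substrate without enzyme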
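Assay system: HEK293T-derived human Csn5 enzyme; quantity: 0.24 nM enzyme; medium: Tris/NaCl/DTT buffer, pH 7.5; also added: substrate SCFSkp2-Nedd8OG, 10 nM; doses: 12.5 µM compound; schedule: 90 min reaction at room temperature; signal: FP; read-out: % inhibition of substrate cleavage by Csn5; benchmarks: substrate-only high control, full reaction low control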
TPT1 inhibitor: C. albicans TPT1 enzyme inhibition; recombinant caTPT1, FP RNA substrate dephosphorylation; inhibition, % at 5 µM; 0.81% of 300,000 active; AID 1962;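 active means inhibition above the mean of all tested compounds plus 3 SD, set per screening campaign, cut at about 24% in these data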;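 further: plate controls were DMSO alone for no effect and ferristatin control at 100 nM for full effect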
Rtt109 HAT inh: C. albicans Rtt109 histone acetyltransferase inhibition. purified Rtt109/Vps75, ThioGlo CoA-SH fluorescence, 4 h. inhibition, % at 34.9 µM. Q5AAJ8. 0.16% of 330,000 active. AID 540336;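 active means inhibition of at least 50% in every replicate; inconclusive means best replicate reaches 50% inhibition but some replicates fall short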
Target sequence (Q5AAJ8 whole entry, looked up): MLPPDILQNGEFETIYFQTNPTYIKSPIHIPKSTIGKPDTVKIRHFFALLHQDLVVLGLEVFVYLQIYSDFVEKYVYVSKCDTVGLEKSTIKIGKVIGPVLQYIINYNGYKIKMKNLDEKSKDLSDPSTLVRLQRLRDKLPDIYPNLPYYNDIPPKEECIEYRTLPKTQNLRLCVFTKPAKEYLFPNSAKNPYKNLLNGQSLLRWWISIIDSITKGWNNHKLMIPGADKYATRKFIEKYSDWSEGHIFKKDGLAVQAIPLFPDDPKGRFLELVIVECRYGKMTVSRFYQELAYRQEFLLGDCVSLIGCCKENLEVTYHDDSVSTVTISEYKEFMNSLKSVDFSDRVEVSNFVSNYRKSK
TPT1 inh confirm: confirmation of Candida albicans TPT1 inhibitors; inhibition, % at 5 µM; 74% of 2,400 active; recombinant caTPT1, fluorescence polarization, RNase T1 coupled; shares compounds with TPT1 inhibitor;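 active means inhibition above the primary screen limit, the mean inhibition of all tested compounds plus 3 SD, cut at about 25% in these data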
RNase T1 counter: RNase T1 inhibition in TPT1 counter-screen | 83% of 2,400 active | RNase T1 cleavage, fluorescence polarization, 1536-well | AID 2153 | inhibition, % at 5 µM | shares compounds with TPT1 inhibitor;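 active means inhibition above the solvent-only control well mean plus 3 SD, limit set per screening run, cut at about 23% in these data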;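 further: plate controls were DMSO wells with enzyme for no effect and wells without RNase T1 for full effect; inhibitors block cleavage so intact labeled substrate keeps polarization high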
Target sequence (P00651 whole entry, looked up): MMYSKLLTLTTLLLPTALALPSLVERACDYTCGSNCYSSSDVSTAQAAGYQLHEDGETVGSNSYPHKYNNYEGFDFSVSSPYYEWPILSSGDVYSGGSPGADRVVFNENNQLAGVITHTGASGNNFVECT
CSN5 deneddyl: Csn5 (human) deneddylation inhibition, single-concentration validation | shares compounds with CSN inh | Csn5 deneddylation of SCF-Nedd8OG, fluorescence polarization, 90 min | inhibition, % at 16.6 µM | 62% of 540 active | AID 720654; in the data active means inhibition above about 50%;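 further: 0% = DMSO with enzyme and 100% = no enzyme wells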
MMP-2 counter: blocks human MMP-2 in a CSN deneddylation counter-screen; recombinant MMP-2, FRET substrate fluorescence, 60 min; shares compounds with CSN inh; 33% of 540 active; inhibition, % at 16.6 µM;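 active means corrected plate-normalized z-score of 5 or more, or -5 or less, or inhibition of 15% or more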;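 further: plate controls were DMSO wells with enzyme for no effect and buffer wells lacking MMP-2 for full effect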
Thrombin counter: blocks bovine thrombin in a CSN deneddylation counter-screen; bovine thrombin cleavage of Ub4-pepOG, fluorescence polarization; 49% of 540 active; inhibition, % at 16.6 µM; shares compounds with CSN inh; AID 720656;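 active means inhibition at or above a set limit, with a fluorescence interference ratio between 0.5 and a set maximum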
Numbers without * were called inactive; ? = inconclusive; · = not tested or not shown. In the library only some 1.2% were active in any assay of this set; here they are far more common.

SMILES	HNF4A DNA FP	CSN inh	TPT1 inhibitor	Rtt109 HAT inh	TPT1 inh confirm	RNase T1 counter	others
COc1cccc(NC(=O)COc2nc3ccccc3nc2C)c1	4	-1	16	0	·	·
C#CCN1C(=O)S/C(=C/C=C/c2ccc(N(C)C)cc2)C1=O	78*	59*	87*	-1	77*	81*	CSN5 deneddyl=54*;MMP-2 counter=-69*;Thrombin counter=71*
CCOc1ccc(CCNC(=O)CN2C(=O)NC3(CCCCC3C)C2=O)cc1OCC (centres undefined)	-4	0	-1	-4	·	·
Cc1cc(/C=C2/C(=O)N(C)C(=S)N2C)c(C)n1C1CC1	12	6	30*	0	46*	55*
Cc1cc(C(=O)N2CCC2(C)C(=O)NS(=O)(=O)c2ccc(Cl)cc2)nn1C (centres undefined)	2	1	·	·	·	·
Cc1ccc(NC(=O)CN(C)C(=O)c2cc(-c3ccco3)nc3ccccc23)cc1	-25	51*	25*	-3	10	14	MMP-2 counter=10;Thrombin counter=-6
O=C1Nc2ccccc2Oc2cc([N+](=O)[O-])cc(Oc3ccccc3)c21	17	36*	27*	-4	46*	59*
CN(CCc1ccccc1)C(C(=O)Nc1ccc2c(c1)OCCO2)C1CC1 (centres undefined)	-2	-2	·	·	·	·
Cn1c(-c2ccc(C=O)s2)nc2c3ccccc3c3ccccc3c21	-40	47*	34*	-3	52*	63*	MMP-2 counter=-18;Thrombin counter=-72
COc1ccc(C(=O)NC(=S)Nc2ccc(N3CCOCC3)cc2)cc1Cl	0	2	-1	8	·	·
COc1ccc(C(=O)C[n+]2cc(Br)cc3ccccc32)cc1[N+](=O)[O-]	3	-1	45*	0	39*	56*
Cc1ccc(S(=O)(=O)N/N=C/c2ccc(O)cc2O)cc1[N+](=O)[O-]	-1	-1	-4	-2	·	·
O=C(N/N=C/c1cc(Br)cc(Br)c1O)c1cccc(S(=O)(=O)N2CCOCC2)c1	85	97	48*	·	55*	54*
CC(OC(=O)/C(C#N)=C/c1ccc(N(C)C)cc1)C(=O)N(C)c1ccccc1 (centres undefined)	107*	71*	121*	2	130*	132*	CSN5 deneddyl=62*;MMP-2 counter=-20;Thrombin counter=73*
O=C1C(=Cc2cn(-c3ccccc3)nc2-c2ccc(OCc3ccccc3F)cc2)SC(=S)N1CCS(=O)(=O)O	-49	50	·	·	·	·
CC1=CN2C(=N)/C(=C/c3ccc([N+](=O)[O-])o3)C(=O)N=C2S1	66*	102*	77*	0	118*	118*	CSN5 deneddyl=52*;MMP-2 counter=10;Thrombin counter=92*
O=C(c1cnc(Cc2c[nH]c3ccccc23)c(I)c1)N1CCCCC1	-1	2	·	·	·	·
COc1ccc(Cl)cc1Nc1nc(Cl)nc(NCCO)n1	-1	1	·	·	·	·
O=C(Nc1ccccc1)Nc1sccc1-c1nc2ccccc2s1	7	14	12	8	·	·
Cc1ccc(OCC(=O)N2CCN(c3ccc([N+](=O)[O-])c(N4CCOCC4)c3)CC2)cc1	1	-4	31*	·	3	17
COC(=O)C1C2CC3c4[nH]c5cc(OC)ccc5c4CCN3CC2CC(O)C1OC (centres undefined)	8	6	·	-3	·	·
C(=C\c1ccco1)/C1=NN(c2ccccc2)C(c2ccco2)C1 (centres undefined)	33	84*	53*	0	38*	47*	CSN5 deneddyl=62*;MMP-2 counter=-3;Thrombin counter=31*
CC(=O)Nc1ccc(C(=O)N2CCCCC2c2cc(C(=O)N3CCOCC3)no2)cc1 (centres undefined)	1	-3	·	·	·	·
CC1C/C(=C/c2ccccn2)C(=O)/C(=C/c2ccccn2)C1 (centres undefined)	8	8	-2	5	·	·
O=C(N/N=C/c1c(O)ccc2ccccc12)c1cccc(C(F)(F)F)c1	92*	69*	135*	0	149*	137*	CSN5 deneddyl=63*;MMP-2 counter=-25*;Thrombin counter=49*
SMILES	HNF4A DNA FP	CSN inh	TPT1 inhibitor	Rtt109 HAT inh	TPT1 inh confirm	RNase T1 counter	others
O=C(Oc1ccccc1)c1ccc(-n2cnnn2)cc1	1	0	5	19	·	·
COc1ccc(CCNC(=O)c2ccc3c(c2)NC(=O)C(CSCc2cc(C)ccc2C)N3)cc1OC (centres undefined)	·	·	129*	·	124*	122*
COc1cc(NC(=O)C2=C(N3CCOCC3)/C(=C\c3ccc(N(C)C)cc3)CCC2)cc(OC)c1OC	6	-2	32*	3	21	26*
O=[N+]([O-])c1cc2c(c([N+](=O)[O-])c1)Nc1ccccc1O2	4	0	·	·	·	·
COc1cc(C2C(C#N)=C(N)Oc3cc(N(C)C)ccc32)cc2c1OCO2 (centres undefined)	56	36*	100*	46	98*	99*	CSN5 deneddyl=86*;MMP-2 counter=3;Thrombin counter=20*
Cc1ccc(S(=O)(=O)NCC(C)n2nc(C)nc2C)cc1 (centres undefined)	2	0	1	-7	·	·
C=CCN1C=CC(=CC=C(C#N)C#N)C=C1	119	91*	137*	2	158*	155*	CSN5 deneddyl=98*;MMP-2 counter=8;Thrombin counter=79*
O=C(Nc1ccc(F)cc1F)NC1CCCCCCC1	2	2	·	-12	·	·
CCn1cc(CNC(=S)Nc2cccc(Cl)c2C)cn1	-4	-3	-2	3	·	·
Cc1c2ccncc2cc2c1[nH]c1ccccc12	9	11	·	19	·	·
CC(=O)NC(CC(=O)O)c1ccccc1 (centres undefined)	4	-4	-2	-3	·	·
CCCN1CCN(C(=O)C2CCN(c3nnc(C)c4c(C)n(-c5ccc(C)cc5)nc34)CC2)CC1	34	27	28*	6	36*	48*
COc1cc2c(cc1NC(=O)CSc1nnc(Cc3cccs3)n1Cc1ccco1)oc1ccccc12	-1	-6	1	5	·	·
O=C(O)CCN1C(=O)/C(=C\c2ccncc2)SC1=S	-6	-2	0	3	·	·
CCN(CC)c1ccc(/C=C(\C#N)C(=O)NCc2ccco2)cc1	·	·	110*	·	104*	114*
Cc1cc(C)nc(SC(C(=O)O)c2ccccc2)n1 (centres undefined)	2	-1	1	5	·	·
Oc1ccc(Nc2nc(-c3ccccc3)nc3ccccc23)cc1	1	0	-3	-4	·	·
